Test results from ChEMBL document CHEMBL1126064, “Enzymatic synthesis and comparative biological evaluation of a phosphonate analogue of the lipid A precursor” (1992).

Columns and labels:
[1] = target: T1, Ornithine decarboxylase (Mus musculus) (UniProt P00860); assay: Compound was evaluated for the stimulation of Ornithine decarboxylase (ODC) activity in murine macrophagelike cell line RAW264 as a parameter for macrophage stimulation, and the pyrogenicity test in rabbits at a concentration of 0.02 ug/ml
T1 sequence (whole entry): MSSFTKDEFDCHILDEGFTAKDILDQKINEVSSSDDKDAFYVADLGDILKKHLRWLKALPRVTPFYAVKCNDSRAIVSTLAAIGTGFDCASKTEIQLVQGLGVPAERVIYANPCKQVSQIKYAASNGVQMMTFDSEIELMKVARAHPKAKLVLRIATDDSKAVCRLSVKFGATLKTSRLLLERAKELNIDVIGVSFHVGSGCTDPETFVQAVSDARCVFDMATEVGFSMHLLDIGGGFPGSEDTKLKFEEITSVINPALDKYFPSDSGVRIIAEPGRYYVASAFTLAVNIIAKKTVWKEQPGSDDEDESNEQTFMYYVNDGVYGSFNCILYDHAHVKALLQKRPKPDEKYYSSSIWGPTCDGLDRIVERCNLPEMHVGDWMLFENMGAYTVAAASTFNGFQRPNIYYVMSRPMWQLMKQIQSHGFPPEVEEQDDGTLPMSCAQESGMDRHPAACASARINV
Outline: (§1)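 RAW-264 cells at 5.5 × 10^5 cells/mL in serum-free DMEM-H21 with 15 mM HEPES and 1 mM pyruvate, held overnight at 37 °C/5% CO2. Murine γ-IFN (2000 units/mL) and test material in pyrogen-free water then added for 4 h. Cells were lysed by sonication, and ODC in the supernatant was assayed with [3H]-L-ornithine plus 1 mM L-ornithine stock, 60 min at 37 °C. LPS 5 ng/mL served as internal standard.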

[2] = target: T1, Ornithine decarboxylase (Mus musculus); assay: Compound was evaluated for the stimulation of Ornithine decarboxylase (ODC) activity in murine macrophagelike cell line RAW264 as a parameter for macrophage stimulation, and the pyrogenicity test in rabbits at a concentration of 0.1 ug/ml; outline: as §1
[3] = target: T1, Ornithine decarboxylase (Mus musculus); assay: Compound was evaluated for the stimulation of Ornithine decarboxylase (ODC) activity in murine macrophagelike cell line RAW264 as a parameter for macrophage stimulation, and the pyrogenicity test in rabbits at a concentration of 0.5 ug/ml; outline: as §1
Oryctolagus cuniculus [4] = assay: Increase in temperature of three rabbits treatment with the compound at a dose of 1 ug/kg.; format: functional
[5] = target: T1, Ornithine decarboxylase (Mus musculus); assay: Compound was evaluated for the stimulation of Ornithine decarboxylase (ODC) activity in murine macrophagelike cell line RAW264 as a parameter for macrophage stimulation, and the pyrogenicity test in rabbits at a concentration of 2 ug/ml; outline: as §1
[6] = target: T1, Ornithine decarboxylase (Mus musculus); assay: Compound was evaluated for the stimulation of Ornithine decarboxylase (ODC) activity in murine macrophagelike cell line RAW264 as a parameter for macrophage stimulation, and the pyrogenicity test in rabbits at a concentration of 10 ug/ml; outline: as §1
[7] = Endotoxic activity determined by limulus amoebocyte lysate (LAL) assay
Oryctolagus cuniculus [8] = assay: Increase in temperature of three rabbits treatment with the compound at a dose of 50 ug/kg.; format: functional

Compound | Stimulation [1] [%] | Stimulation [2] [%] | Stimulation [3] [%] | increase in temperature (Oryctolagus cuniculus [4]) | Stimulation [5] [%] | Stimulation [6] [%] | EU [7] [g⁻¹] | increase in temperature (Oryctolagus cuniculus [8])
CCCCCCCCCCCC(O)CC(=O)N[C@@H]1C(OCC2OC(OP(=O)(O)O)[C@@H](NC(=O)CC(O)CCCCCCCCCCC)C(OC(=O)CC(O)CCCCCCCCCCC)[C@@H]2O)OC(CO)[C@@H](O)C1OC(=O)CC(O)CCCCCCCCCCC (stereo partly specified) | 2 | 30 | 60 | 2.1 | 98 | 97 | 80000 | 5.95
CCCCCCCCCCCC(O)CC(=O)N[C@@H]1C(OCC2OC(P(=O)(O)O)[C@@H](NC(=O)CC(O)CCCCCCCCCCC)C(OC(=O)CC(O)CCCCCCCCCCC)[C@@H]2O)OC(CO)[C@@H](O)C1OC(=O)CC(O)CCCCCCCCCCC (stereo partly specified) [PHOSPHONATE ANALOGUE OF LIPID A] | 5 | 20 | 70 | 2.1 | 75 | 84 | 30000 | 6.6
